This note sets out measurements from ChEMBL document CHEMBL4359823, “Switching on the activity of 1,5-diaryl-pyrrole derivatives against drug-resistant ESKAPE bacteria: Structure-activity relationships and mode of action studies” (Eur J Med Chem, 2019).

In test [1] the test system is Klebsiella pneumoniae. In words: Antibacterial activity against Klebsiella pneumoniae M6 measured after overnight incubation in presence of polymyxin B nonapeptide by microbroth dilution method. Format: functional.
Test [2] concerns Escherichia coli. The test is described as follows: Antibacterial activity against Escherichia coli NCTC12923 measured after overnight incubation by microbroth dilution method. It counts as functional. A digest of the protocol:
(§1)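 Microbroth dilution MIC. Compound DMSO stocks were diluted in water as a 2-fold series. Overnight TSB cultures were back-diluted to OD 0.01 and mixed 1:1 with compound. Plates were incubated overnight at 37 °C. MIC was the lowest concentration without visible growth (<0.1 OD600), run in duplicate.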
A general note: Broth dilution looks for growth in wells or tubes with falling amounts of substance.

Test [3] concerns Escherichia coli. In words: Antibacterial activity against Escherichia coli NCTC12923 measured after overnight incubation in presence of polymyxin B nonapeptide by microbroth dilution method. It counts as functional.
Test [4] relates to Klebsiella pneumoniae. The test is described as follows: Antibacterial activity against Klebsiella pneumoniae M6 measured after overnight incubation by microbroth dilution method. It counts as functional. In a few lines: as §1
Test [5] relates to Pseudomonas aeruginosa. In words: Antibacterial activity against Pseudomonas aeruginosa NCTC13437 measured after overnight incubation by microbroth dilution method. Format: functional. In a few lines:
as §1

Test [6] relates to Staphylococcus aureus. In words: Antibacterial activity against methicillin resistant Staphylococcus aureus NCTC13616 measured after overnight incubation by microbroth dilution method. It counts as functional. In a few lines: (§2)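 Microbroth dilution: DMSO stocks diluted in water, 2-fold series. Overnight TSB cultures back-diluted to OD 0.01 and mixed 1:1 with compound. Incubated overnight at 37 °C; MIC taken as lowest concentration without visible growth (<0.1 OD600). Run in duplicate; matching DMSO levels checked for effect on growth.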

For test [7], the system named is Staphylococcus aureus. In words: Antibacterial activity against methicillin resistant Staphylococcus aureus NCTC13277 measured after overnight incubation by microbroth dilution method. Format: functional. In a few lines: as §2
The subject of test [8] is Enterococcus faecalis. In words: Antibacterial activity against vancomycin resistant Enterococcus faecalis NCTC12201 measured after overnight incubation by microbroth dilution method. It counts as functional. A digest of the protocol: as §2
The subject of test [9] is Staphylococcus aureus. In words: Antibacterial activity against methicillin sensitive Staphylococcus aureus NCTC 6571 measured after overnight incubation by microbroth dilution method. Format: functional. A digest of the protocol:
as §2

The subject of test [10] is Acinetobacter baumannii. In words: Antibacterial activity against Acinetobacter baumannii AYE measured after overnight incubation by microbroth dilution method. Format: functional. In a few lines: as §1
For test [11], the system named is Acinetobacter baumannii. The test is described as follows: Antibacterial activity against Acinetobacter baumannii AYE measured after overnight incubation in presence of polymyxin B nonapeptide by microbroth dilution method. Format: functional.
Test [12] relates to Acinetobacter baumannii. In words: Antibacterial activity against Acinetobacter baumannii ATCC 17978 measured after overnight incubation by microbroth dilution method. Format: functional. A digest of the protocol:
as §1

Test [13] has as its system Pseudomonas aeruginosa. In words: Antibacterial activity against Pseudomonas aeruginosa NCTC13437 measured after overnight incubation in presence of polymyxin B nonapeptide by microbroth dilution method. It counts as functional.
The test system of test [14] is Acinetobacter baumannii. In words: Antibacterial activity against Acinetobacter baumannii ATCC 17978 measured after overnight incubation in presence of polymyxin B nonapeptide by microbroth dilution method. It counts as functional.
In test [15] the test system is Klebsiella pneumoniae. The test is described as follows: Antibacterial activity against Klebsiella pneumoniae NCTC13368 measured after overnight incubation by microbroth dilution method. Format: functional. In a few lines: as §1
Test [16] has as its system Enterococcus faecalis. The test is described as follows: Antibacterial activity against vancomycin sensitive Enterococcus faecalis NCTC775 measured after overnight incubation by microbroth dilution method. It counts as functional. In a few lines:
as §2

Test [17] deals with Pseudomonas aeruginosa. In words: Antibacterial activity against Pseudomonas aeruginosa PAO1 measured after overnight incubation by microbroth dilution method. Format: functional. In a few lines:
as §1

For test [18], the system named is Pseudomonas aeruginosa. In words: Antibacterial activity against Pseudomonas aeruginosa PAO1 measured after overnight incubation in presence of polymyxin B nonapeptide by microbroth dilution method. It counts as functional.
Test [19] concerns Klebsiella pneumoniae. The test is described as follows: Antibacterial activity against Klebsiella pneumoniae NCTC13368 measured after overnight incubation in presence of polymyxin B nonapeptide by microbroth dilution method. Format: functional.
Test [20] has as its system Pseudomonas aeruginosa. The test is described as follows: Antibacterial activity against Pseudomonas aeruginosa PAO1 measured after overnight incubation in presence of phenylalanine arginine beta-naphthylamide by microbroth dilution method. It counts as functional. A digest of the protocol:
as §1

Test [21] relates to Enterococcus faecalis. In words: Antibacterial activity against vancomycin resistant Enterococcus faecalis NCTC12204 measured after overnight incubation by microbroth dilution method. It counts as functional. In a few lines:
as §2

The subject of test [22] is Staphylococcus aureus. The test is described as follows: Bacteriostatic activity against methicillin resistant Staphylococcus aureus NCTC13616 at 4 times MIC measured at 0 to 24 hrs by time kill assay.
The test system of test [23] is Pseudomonas aeruginosa. In words: Antibacterial activity against Pseudomonas aeruginosa NCTC13437 measured after overnight incubation in presence of phenylalanine arginine beta-naphthylamide by microbroth dilution method. Format: functional. In a few lines: as §1
The subject of test [24] is Klebsiella pneumoniae. The test is described as follows: Antibacterial activity against Klebsiella pneumoniae NCTC13368 measured after overnight incubation in presence of phenylalanine arginine beta-naphthylamide by microbroth dilution method. Format: functional. In a few lines:
as §1

For the next test, the target named is DNA gyrase (Staphylococcus aureus, UniProt P0A0K8+P20831, S84L). In words: Inhibition of Staphylococcus aureus DNA gyrase S84L mutant. It counts as protein-complex assay.
The test system of test [25] is Enterococcus faecalis. In words: Bacteriostatic activity against vancomycin resistant Enterococcus feacalis NCTC12204 at 4 times MIC measured at 0 to 24 hrs by time kill assay.
The target of another test is Topoisomerase IV (Staphylococcus aureus, UniProt P0C1S7+P0C1U9). In words: Inhibition of Staphylococcus aureus topoisomerase-4 expressed in Escherichia coli assessed as relaxation of pBR322 substrate measured after 30 mins by agarose gel electrophoresis.
For test [26], the system named is Acinetobacter baumannii. In words: Antibacterial activity against Acinetobacter baumannii ATCC 17978 measured after overnight incubation in presence of phenylalanine arginine beta-naphthylamide by microbroth dilution method. Format: functional. A digest of the protocol: as §1
Test [27] relates to Staphylococcus aureus. The test is described as follows: Antibacterial activity against Staphylococcus aureus NCTC13616 assessed as generation of drug resistance at 2 times MIC measured after 48 hrs by agar-based microbroth dilution method. It counts as functional. A digest of the protocol:
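Agar method: exponentially growing bacteria, in known numbers, plated on agar with doubling compound concentrations at and above the MIC; incubated 48 hours. Colonies growing above the MIC were picked and re-tested by microbroth MIC for raised resistance. Resistance frequency reported at 2xMIC.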

Test [28] can be described thus: Inhibition of Staphylococcus aureus DNA gyrase subunit A2B2 using relaxed pBR322 DNA as substrate measured after 30 mins in presence of ATP by ethidium bromide-based gel electrophoresis. A digest of the protocol:
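Supercoiling assay with S. aureus wild-type or S84L gyrase and relaxed pBR322, with or without varying compound, at 37 °C for 30 min. The reaction was stopped with STEB and extracted with chloroform:isoamyl alcohol (24:1). The aqueous phase was run on a 1% agarose gel and the supercoiled band quantified. IC50 came from at least three independent replicates.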

Test [29] has as its system Acinetobacter baumannii. In words: Antibacterial activity against Acinetobacter baumannii AYE measured after overnight incubation in presence of phenylalanine arginine beta-naphthylamide by microbroth dilution method. Format: functional. A digest of the protocol:
as §1

The subject of another test is HEK293. The test is described as follows: Cytotoxicity again human HEK293 cells measured after 24 hrs by XTT assay. Format: cell-based. The conditions noted are these: HEK293, 24 h. In a few lines:
(§3)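 Cells were grown in EMEM with glutamine, 10% FBS and non-essential amino acids at 37 °C, 10% CO2. Seeding was 1 x 10^5 cells/mL (HEK293) or 4 x 10^4 cells/mL (HeLa), then 24 h adherence. Doubling compound dilutions were applied for 24 h. XTT/PMS was added for 4 h in the dark, with absorbance read at 450 nm. Untreated cells were the 100% control and water-treated cells the 0% control; IC50 was fitted.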

In test [30] the test system is Escherichia coli. In words: Antibacterial activity against Escherichia coli NCTC12923 measured after overnight incubation in presence of phenylalanine arginine beta-naphthylamide by microbroth dilution method. Format: functional. In a few lines:
as §1

The test system of test [31] is Klebsiella pneumoniae. In words: Antibacterial activity against Klebsiella pneumoniae M6 measured after overnight incubation in presence of phenylalanine arginine beta-naphthylamide by microbroth dilution method. Format: functional. In a few lines: as §1
The next test has as its system Enterococcus faecium. In words: Antibacterial activity against Enterococcus faecium NCTC12204 assessed as generation of drug resistance at 2 times MIC measured after 48 hrs by agar-based microbroth dilution method.
In a further test the test system is HeLa. In words: Cytotoxicity again human HeLa cells measured after 24 hrs by XTT assay. Format: cell-based. In a few lines:
as §3
On the technique in general: Tetrazolium assays rely on reduction of a dye to a coloured formazan, in cell work by metabolically active cells.

≈ marks a conversion by molar mass, not a printed value. Calls of active or inactive are those of the source. No cut-off for these calls is given here.

As a reminder, the MIC is the lowest concentration found to suppress growth. For the compound `Cc1c(CNCc2ccccc2)cc(-c2ccc(Cl)cc2)n1-c1ccc(Cl)cc1`, the MIC was 32 µg/mL in the test on Klebsiella pneumoniae [1]; above 128 µg/mL against Escherichia coli [2]; above 128 µg/mL with Escherichia coli [3]; above 128 µg/mL against Klebsiella pneumoniae [4]; above 128 µg/mL against Pseudomonas aeruginosa [5]; 8 µg/mL (≈ 19 µM) against Staphylococcus aureus [6]. In addition, the MIC against Staphylococcus aureus [7] was 4 µg/mL (≈ 9.49 µM); in the test with Enterococcus faecalis [8], 4 µg/mL (≈ 9.49 µM); in the test on Staphylococcus aureus [9] it was 8 µg/mL (≈ 19 µM); against Acinetobacter baumannii [10] it was above 128 µg/mL; in the test with Acinetobacter baumannii [11], 16 µg/mL; with Acinetobacter baumannii [12], above 128 µg/mL. For the same compound, the MIC with Pseudomonas aeruginosa [13] is above 128 µg/mL; in the test on Acinetobacter baumannii [14] it was 16 µg/mL; in the test with Klebsiella pneumoniae [15], above 128 µg/mL; in the test on Enterococcus faecalis [16], 4 µg/mL (≈ 9.49 µM); against Pseudomonas aeruginosa [17] it was above 128 µg/mL; with Pseudomonas aeruginosa [18], above 128 µg/mL. Besides, in the test on Klebsiella pneumoniae [19], the MIC is above 128 µg/mL.
One may read the IC50 as the concentration that inhibits the measured activity by half. As to `Cc1c(CNC2CCC(NC(=N)N)CC2)cc(-c2ccc(Cl)cc2)n1-c1ccc(Cl)cc1` (stereo not drawn), the MIC with Klebsiella pneumoniae [1] was 64 µg/mL; with Escherichia coli [2], 8 µg/mL (≈ 17 µM); in the test with Pseudomonas aeruginosa [20] it was 128 µg/mL; with Escherichia coli [3], 4 µg/mL; against Enterococcus faecalis [21] it was 4 µg/mL (≈ 8.5 µM); in the test on Klebsiella pneumoniae [4], 32 µg/mL (≈ 68 µM). For the same compound, the MIC is 16 µg/mL (≈ 34 µM) against Pseudomonas aeruginosa [5]; 2 to 4 µg/mL (≈ 4.25 to 8.5 µM) in the test on Staphylococcus aureus [6]; 64 µg/mL in the test with Pseudomonas aeruginosa [23]; 4 µg/mL (≈ 8.5 µM) in the test with Staphylococcus aureus [7]; 128 µg/mL in the test on Klebsiella pneumoniae [24]; 16 µg/mL (≈ 34 µM) in the test on Enterococcus faecalis [8]. Besides, the MIC against Staphylococcus aureus [9] was 2 µg/mL (≈ 4.25 µM); in the test with Acinetobacter baumannii [26], 16 µg/mL; against Acinetobacter baumannii [10], 64 to 128 µg/mL (≈ 136 to 272 µM); in the test with Acinetobacter baumannii [11], 32 µg/mL; against Acinetobacter baumannii [12], 16 µg/mL (≈ 34 µM); in the test on Acinetobacter baumannii [29] it was 64 µg/mL. Further, the MIC with Escherichia coli [30] is 8 µg/mL; in the test on Pseudomonas aeruginosa [13] it was 16 µg/mL; in the test on Klebsiella pneumoniae [31], 64 µg/mL; with Acinetobacter baumannii [14], 16 µg/mL; with Klebsiella pneumoniae [15], 128 µg/mL (≈ 272 µM); with Enterococcus faecalis [16], 8 µg/mL (≈ 17 µM). The values for the MIC against Pseudomonas aeruginosa [17], with Pseudomonas aeruginosa [18] and with Klebsiella pneumoniae [19] were 128 µg/mL (≈ 272 µM), 128 µg/mL and 128 µg/mL, respectively. Besides, the result in the test on Staphylococcus aureus [22] and in the test on Enterococcus faecalis [25] was Active. Moreover, the IC50 against DNA gyrase was 15.4 µM; at Topoisomerase IV, 61.2 µM; in test [28], 7.48 µg/mL; with HEK293, 11.7 to 18.9 µg/mL (≈ 24.8 to 40.2 µM); in the test with HeLa, 11.7 to 18.9 µg/mL (≈ 24.8 to 40.2 µM). The Activity with Staphylococcus aureus [27] was below 7.6e-08; in the test with Enterococcus faecium, below 9.4e-08.
On to `C[C@H]1COc2c(N3CCN(C)CC3)c(F)cc3c(=O)c(C(=O)O)cn1c23.C[C@H]1COc2c(N3CCN(C)CC3)c(F)cc3c(=O)c(C(=O)O)cn1c23.O` [LEVOFLOXACIN], for which the MIC is below 0.12 µg/mL with Escherichia coli [2]; 0.5 µg/mL against Enterococcus faecalis [21]; 0.12 µg/mL in the test on Klebsiella pneumoniae [4]; 8 µg/mL with Staphylococcus aureus [6]; 8 µg/mL in the test on Staphylococcus aureus [7]; 1 µg/mL against Enterococcus faecalis [8]. Moreover, the results for the minimal inhibitory concentration (MIC) in the test with Staphylococcus aureus [9], with Acinetobacter baumannii [12] and against Enterococcus faecalis [16] were 0.12 µg/mL, 0.12 µg/mL and 1 µg/mL, respectively. For the same compound, the half-maximal inhibitory concentration (IC50) on Topoisomerase IV was 9.85 µM; in test [28], 8.71 µg/mL. Also, the Activity in the test with Staphylococcus aureus [27] amounted to 1.87e-05; with Enterococcus faecium, 7.08e-06.
